Measurements: ChEMBL document CHEMBL5696442, “Discovery of type II inhibitors of TGFβ-activated kinase 1 (TAK1) and mitogen-activated protein kinase kinase kinase kinase 2 (MAP4K2)” (J Med Chem, 2015)
Calls of active or inactive are those of the source. The calls are words filed in the database; no cut-off is given here.

Columns and labels:
[1] = target: Serine/threonine-protein kinase Nek4 (Homo sapiens) (UniProt P51957); assay: Inhibition of NEK4 Lys2 labeling site in human Huh-7 cells at 1 uM by KiNativ Profiling analysis relative to control; assay type: cell-based
[2] = target: T1, Phosphatidylinositol 5-phosphate 4-kinase type-2 alpha (Homo sapiens) (UniProt P48426); assay: Inhibition of PIP4K2A ATP labeling site harbouring AKELPTLKDNDFINEGQK in human Huh-7 cells at 1 uM by KiNativ Profiling analysis relative to control; assay type: cell-based
T1 sequence (whole entry): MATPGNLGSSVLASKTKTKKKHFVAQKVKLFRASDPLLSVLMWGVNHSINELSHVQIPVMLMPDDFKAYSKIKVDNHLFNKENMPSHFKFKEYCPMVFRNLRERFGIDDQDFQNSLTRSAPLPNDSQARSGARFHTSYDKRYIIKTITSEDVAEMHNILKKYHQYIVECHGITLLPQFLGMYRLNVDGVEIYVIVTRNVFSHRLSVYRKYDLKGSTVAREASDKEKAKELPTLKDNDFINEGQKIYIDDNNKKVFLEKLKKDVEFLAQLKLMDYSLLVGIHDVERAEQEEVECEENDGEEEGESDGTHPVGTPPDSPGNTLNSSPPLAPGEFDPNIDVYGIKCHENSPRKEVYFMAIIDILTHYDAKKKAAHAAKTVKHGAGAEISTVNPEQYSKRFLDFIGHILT

[3] = target: Ribosomal protein S6 kinase alpha-3 (Homo sapiens) (UniProt P51812); assay: Inhibition of RSK2 domain2 Lys2 labeling site harbouring TVEYLHAQGVVHRDLKPSNILYVDESGNPESIR in human Huh-7 cell lysate at 1 uM by KiNativ Profiling analysis relative to control; assay type: subcellular
Ribosomal protein S6 kinase alpha-3 (Homo sapiens), sequence (P51812 whole entry, the tested form may be a part): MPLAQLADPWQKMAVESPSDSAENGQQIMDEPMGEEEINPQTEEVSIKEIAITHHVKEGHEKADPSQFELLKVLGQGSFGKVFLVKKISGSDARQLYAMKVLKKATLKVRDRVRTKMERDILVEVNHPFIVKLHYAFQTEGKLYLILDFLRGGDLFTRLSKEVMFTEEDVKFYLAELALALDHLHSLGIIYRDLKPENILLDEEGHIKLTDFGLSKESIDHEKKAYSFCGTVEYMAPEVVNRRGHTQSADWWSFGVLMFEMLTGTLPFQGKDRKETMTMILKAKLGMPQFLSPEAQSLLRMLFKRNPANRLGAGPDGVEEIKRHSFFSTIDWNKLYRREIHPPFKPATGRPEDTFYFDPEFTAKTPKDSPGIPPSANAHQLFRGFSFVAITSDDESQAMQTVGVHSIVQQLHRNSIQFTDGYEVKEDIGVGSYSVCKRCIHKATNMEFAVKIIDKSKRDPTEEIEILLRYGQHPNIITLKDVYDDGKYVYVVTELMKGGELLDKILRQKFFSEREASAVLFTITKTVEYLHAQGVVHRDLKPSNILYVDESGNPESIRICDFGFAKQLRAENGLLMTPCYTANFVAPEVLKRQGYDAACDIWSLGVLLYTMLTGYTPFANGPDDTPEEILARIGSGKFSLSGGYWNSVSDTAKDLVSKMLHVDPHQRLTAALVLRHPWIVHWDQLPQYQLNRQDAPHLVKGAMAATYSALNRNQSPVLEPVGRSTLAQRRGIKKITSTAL

[4] = target: TRAF2 and NCK-interacting protein kinase (Homo sapiens) (UniProt Q9UKE5); assay: Inhibition of ZC2/TNIK Lys2 labeling site in human Huh-7 cells at 1 uM by KiNativ Profiling analysis relative to control; assay type: cell-based
[5] = target: Proto-oncogene tyrosine-protein kinase Src (Homo sapiens, UniProt P12931); assay: Inhibition of SRC ACT labeling site in human Huh-7 cells at 1 uM by KiNativ Profiling analysis relative to control; assay type: cell-based
[6] = target: c-Jun N-terminal kinase, JNK (Homo sapiens) (UniProt P45983+P53779+P45984); assay: Inhibition of JNK1/2/3 K2 labeling site in human Huh-7 cells at 1 uM by KiNativ Profiling analysis relative to control; assay type: cell-based
[7] = target: Proto-oncogene tyrosine-protein kinase receptor Ret (Homo sapiens) (UniProt P07949); assay: Inhibition of RET (unknown origin) at 10 uM by Ambit Kinomescan binding assay relative to control; values are per cent of control
Proto-oncogene tyrosine-protein kinase receptor Ret (Homo sapiens), sequence (P07949 whole entry): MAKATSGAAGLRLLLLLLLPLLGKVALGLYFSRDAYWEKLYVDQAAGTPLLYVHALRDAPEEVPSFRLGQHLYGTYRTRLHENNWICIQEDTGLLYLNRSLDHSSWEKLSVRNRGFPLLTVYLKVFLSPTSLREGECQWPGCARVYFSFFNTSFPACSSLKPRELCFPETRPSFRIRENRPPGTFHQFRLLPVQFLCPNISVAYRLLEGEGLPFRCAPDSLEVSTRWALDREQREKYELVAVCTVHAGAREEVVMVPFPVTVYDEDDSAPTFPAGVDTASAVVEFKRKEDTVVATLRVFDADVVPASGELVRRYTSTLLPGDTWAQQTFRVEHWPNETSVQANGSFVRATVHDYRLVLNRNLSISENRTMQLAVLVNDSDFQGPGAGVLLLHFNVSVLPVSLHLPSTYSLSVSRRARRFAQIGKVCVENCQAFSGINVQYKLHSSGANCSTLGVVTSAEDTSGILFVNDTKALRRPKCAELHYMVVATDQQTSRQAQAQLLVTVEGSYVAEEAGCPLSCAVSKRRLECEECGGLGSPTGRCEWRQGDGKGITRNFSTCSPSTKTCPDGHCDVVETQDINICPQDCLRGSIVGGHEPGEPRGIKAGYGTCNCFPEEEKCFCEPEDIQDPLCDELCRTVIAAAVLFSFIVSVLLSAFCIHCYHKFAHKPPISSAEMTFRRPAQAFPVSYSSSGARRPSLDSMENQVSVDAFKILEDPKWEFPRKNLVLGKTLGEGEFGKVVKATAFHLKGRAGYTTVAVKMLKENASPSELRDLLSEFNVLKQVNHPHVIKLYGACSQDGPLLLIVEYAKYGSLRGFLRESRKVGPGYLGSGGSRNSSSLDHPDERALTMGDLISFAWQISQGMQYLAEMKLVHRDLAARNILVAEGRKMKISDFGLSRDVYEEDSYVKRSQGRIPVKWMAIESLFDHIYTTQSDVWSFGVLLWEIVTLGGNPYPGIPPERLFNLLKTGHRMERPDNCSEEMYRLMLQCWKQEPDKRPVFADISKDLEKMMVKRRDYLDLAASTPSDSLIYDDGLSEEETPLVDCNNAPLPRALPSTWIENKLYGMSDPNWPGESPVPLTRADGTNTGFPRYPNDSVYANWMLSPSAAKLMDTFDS

[8] = target: Activin receptor type-1-like (Homo sapiens) (UniProt P37023); assay: Inhibition of ACVRL1 (unknown origin) at 10 uM by Ambit Kinomescan binding assay
Activin receptor type-1-like (Homo sapiens), sequence (P37023 whole entry): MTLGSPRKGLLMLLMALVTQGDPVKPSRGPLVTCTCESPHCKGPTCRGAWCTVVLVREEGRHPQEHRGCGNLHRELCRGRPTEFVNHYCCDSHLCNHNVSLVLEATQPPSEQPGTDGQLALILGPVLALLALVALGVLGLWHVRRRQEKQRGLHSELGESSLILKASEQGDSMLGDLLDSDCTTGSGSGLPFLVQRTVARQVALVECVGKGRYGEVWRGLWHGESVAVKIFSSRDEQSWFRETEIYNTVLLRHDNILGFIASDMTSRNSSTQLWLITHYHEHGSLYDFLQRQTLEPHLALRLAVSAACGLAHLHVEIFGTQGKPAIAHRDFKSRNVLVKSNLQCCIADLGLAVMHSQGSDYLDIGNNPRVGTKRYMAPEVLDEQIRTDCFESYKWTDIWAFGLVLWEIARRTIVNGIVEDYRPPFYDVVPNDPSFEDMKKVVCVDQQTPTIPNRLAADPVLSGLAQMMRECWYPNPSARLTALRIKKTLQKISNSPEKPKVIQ

[9] = target: 1-phosphatidylinositol 3-phosphate 5-kinase (Homo sapiens) (UniProt Q9Y2I7); assay: Inhibition of PIP5K3 ATP labeling site in human Huh-7 cells at 10 uM by KiNativ Profiling analysis relative to control; assay type: cell-based
[10] = target: T2, Serine/threonine-protein kinase tousled-like 1 (Homo sapiens) (UniProt Q9UKI8); assay: Inhibition of TLK1 (unknown origin) at 10 uM by Ambit Kinomescan binding assay
T2 sequence (whole entry): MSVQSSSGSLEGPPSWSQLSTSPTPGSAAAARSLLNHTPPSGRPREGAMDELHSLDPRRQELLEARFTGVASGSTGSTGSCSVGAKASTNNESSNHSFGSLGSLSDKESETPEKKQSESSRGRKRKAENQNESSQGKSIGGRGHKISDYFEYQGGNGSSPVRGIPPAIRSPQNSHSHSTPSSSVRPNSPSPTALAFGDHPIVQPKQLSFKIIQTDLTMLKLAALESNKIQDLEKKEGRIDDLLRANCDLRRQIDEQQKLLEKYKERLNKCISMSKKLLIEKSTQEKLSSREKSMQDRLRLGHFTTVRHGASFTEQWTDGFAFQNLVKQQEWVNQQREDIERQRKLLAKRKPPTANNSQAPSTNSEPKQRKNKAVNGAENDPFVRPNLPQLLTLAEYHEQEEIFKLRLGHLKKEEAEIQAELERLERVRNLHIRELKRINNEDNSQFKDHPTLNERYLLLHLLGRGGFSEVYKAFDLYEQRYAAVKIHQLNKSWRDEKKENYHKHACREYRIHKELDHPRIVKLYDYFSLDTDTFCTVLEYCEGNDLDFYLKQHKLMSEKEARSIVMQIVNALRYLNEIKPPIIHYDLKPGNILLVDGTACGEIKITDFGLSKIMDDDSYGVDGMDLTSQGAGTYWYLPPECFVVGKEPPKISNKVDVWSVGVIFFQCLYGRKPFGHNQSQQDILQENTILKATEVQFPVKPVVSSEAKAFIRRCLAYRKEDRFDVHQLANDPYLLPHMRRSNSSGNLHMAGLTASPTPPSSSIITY

[11] = target: Tyrosine-protein kinase ABL (Homo sapiens) (UniProt P00519+P42684); assay: Inhibition of ABL1/2 K1 labeling site in human Huh-7 cells at 10 uM by KiNativ Profiling analysis relative to control; assay type: cell-based
[12] = target: Rho-associated protein kinase 2 (Homo sapiens) (UniProt O75116); assay: Inhibition of ROCK2 Lys2 labeling site in human A-375 cells at 0.5 uM by KiNativ Profiling analysis relative to control; assay type: cell-based
Rho-associated protein kinase 2 (Homo sapiens), sequence (O75116 whole entry, looked up): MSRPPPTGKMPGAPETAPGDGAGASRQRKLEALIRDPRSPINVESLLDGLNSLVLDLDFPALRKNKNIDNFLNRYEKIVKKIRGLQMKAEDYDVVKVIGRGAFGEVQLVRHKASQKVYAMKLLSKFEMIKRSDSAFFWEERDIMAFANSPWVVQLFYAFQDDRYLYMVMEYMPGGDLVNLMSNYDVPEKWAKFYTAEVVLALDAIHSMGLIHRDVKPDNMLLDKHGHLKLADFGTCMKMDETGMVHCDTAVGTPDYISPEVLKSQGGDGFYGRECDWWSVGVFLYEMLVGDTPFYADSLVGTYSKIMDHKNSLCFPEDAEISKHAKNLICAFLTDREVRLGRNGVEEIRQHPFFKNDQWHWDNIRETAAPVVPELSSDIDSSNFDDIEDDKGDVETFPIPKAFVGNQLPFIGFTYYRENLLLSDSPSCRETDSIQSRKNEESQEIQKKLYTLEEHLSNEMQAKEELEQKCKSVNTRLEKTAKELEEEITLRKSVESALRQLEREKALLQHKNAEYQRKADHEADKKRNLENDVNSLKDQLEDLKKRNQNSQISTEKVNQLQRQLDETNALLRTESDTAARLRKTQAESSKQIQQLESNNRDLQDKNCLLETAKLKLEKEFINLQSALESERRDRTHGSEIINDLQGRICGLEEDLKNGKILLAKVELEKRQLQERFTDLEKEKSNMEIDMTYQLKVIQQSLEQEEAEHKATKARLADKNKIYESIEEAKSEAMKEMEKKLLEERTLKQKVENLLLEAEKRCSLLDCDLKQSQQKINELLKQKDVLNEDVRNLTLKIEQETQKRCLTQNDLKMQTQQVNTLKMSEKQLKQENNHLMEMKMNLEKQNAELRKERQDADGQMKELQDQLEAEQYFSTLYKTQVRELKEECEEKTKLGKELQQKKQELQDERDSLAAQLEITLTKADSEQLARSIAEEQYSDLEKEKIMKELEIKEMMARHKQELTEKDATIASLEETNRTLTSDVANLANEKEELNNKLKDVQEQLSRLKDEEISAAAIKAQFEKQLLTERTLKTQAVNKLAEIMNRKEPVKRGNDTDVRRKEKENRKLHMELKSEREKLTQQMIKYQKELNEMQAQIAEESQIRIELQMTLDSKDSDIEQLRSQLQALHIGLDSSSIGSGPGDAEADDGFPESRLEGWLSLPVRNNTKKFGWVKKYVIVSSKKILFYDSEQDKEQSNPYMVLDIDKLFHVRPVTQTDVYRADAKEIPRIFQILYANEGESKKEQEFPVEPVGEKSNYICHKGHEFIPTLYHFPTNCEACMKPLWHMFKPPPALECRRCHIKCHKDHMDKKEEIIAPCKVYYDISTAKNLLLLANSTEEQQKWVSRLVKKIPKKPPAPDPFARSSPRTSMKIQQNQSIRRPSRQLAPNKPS
Method in brief: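 Live A375 melanoma cells treated with compound at 5 or 0.5 μM, then lysed. Lysate kinases were labeled with a lysine-reactive ATP or ADP-biotin probe. Inhibition was read as protection of labeling sites from the probe.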

[13] = target: Cytoplasmic tyrosine-protein kinase BMX (Homo sapiens) (UniProt P51813); assay: Inhibition of BMX (unknown origin) at 10 uM by Ambit Kinomescan binding assay relative to control
[14] = target: Tyrosine-protein kinase Fgr (Homo sapiens) (UniProt P09769); assay: Inhibition of FGR (unknown origin) at 10 uM by Ambit Kinomescan binding assay relative to control
Tyrosine-protein kinase Fgr (Homo sapiens), sequence (P09769 2-529 limits assumed): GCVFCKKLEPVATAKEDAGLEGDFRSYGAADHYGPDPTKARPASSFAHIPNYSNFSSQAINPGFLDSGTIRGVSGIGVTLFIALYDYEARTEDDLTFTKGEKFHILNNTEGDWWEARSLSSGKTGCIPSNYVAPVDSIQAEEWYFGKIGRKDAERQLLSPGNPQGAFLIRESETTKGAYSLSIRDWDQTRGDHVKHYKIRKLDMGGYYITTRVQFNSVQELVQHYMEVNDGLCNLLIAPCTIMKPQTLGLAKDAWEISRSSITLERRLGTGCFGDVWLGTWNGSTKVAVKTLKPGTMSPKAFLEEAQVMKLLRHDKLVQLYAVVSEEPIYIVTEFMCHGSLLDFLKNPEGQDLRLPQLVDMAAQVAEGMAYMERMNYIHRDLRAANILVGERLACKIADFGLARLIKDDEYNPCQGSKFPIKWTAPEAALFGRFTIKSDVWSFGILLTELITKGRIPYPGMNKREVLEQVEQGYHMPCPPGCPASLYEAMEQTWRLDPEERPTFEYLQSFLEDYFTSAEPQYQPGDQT

[15] = target: Serine/threonine-protein kinase PLK1 (Homo sapiens) (UniProt P53350); assay: Inhibition of PLK1 Lys2 labeling site in human A-375 cells at 0.05 uM by KiNativ Profiling analysis relative to control; assay type: cell-based
Serine/threonine-protein kinase PLK1 (Homo sapiens), sequence (P53350 whole entry): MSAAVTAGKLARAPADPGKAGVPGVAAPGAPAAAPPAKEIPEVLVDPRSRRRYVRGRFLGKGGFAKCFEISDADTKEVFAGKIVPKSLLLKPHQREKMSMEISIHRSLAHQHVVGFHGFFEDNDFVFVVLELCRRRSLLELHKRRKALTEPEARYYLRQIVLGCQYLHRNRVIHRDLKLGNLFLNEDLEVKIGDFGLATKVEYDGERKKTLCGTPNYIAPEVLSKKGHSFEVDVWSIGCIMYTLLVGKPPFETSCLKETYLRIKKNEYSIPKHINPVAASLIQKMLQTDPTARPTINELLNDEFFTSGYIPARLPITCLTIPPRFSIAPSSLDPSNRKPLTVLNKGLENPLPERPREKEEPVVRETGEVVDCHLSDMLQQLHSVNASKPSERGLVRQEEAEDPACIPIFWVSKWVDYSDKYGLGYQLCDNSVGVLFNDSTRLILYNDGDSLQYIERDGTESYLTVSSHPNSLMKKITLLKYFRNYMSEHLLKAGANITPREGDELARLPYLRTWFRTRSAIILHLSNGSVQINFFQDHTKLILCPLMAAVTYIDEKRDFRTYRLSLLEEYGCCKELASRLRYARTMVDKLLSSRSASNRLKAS

[16] = target: Myosin-IIIb (Homo sapiens) (UniProt Q8WXR4); assay: Inhibition of MYO3B (unknown origin) at 1 uM by Ambit Kinomescan binding assay relative to control
Method in brief: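 In vitro ATP-site competition binding assay against a panel of over 420 kinases (KinomeScan), with compound tested at 10 or 1 μM.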

CNc1cc(Oc2cc(C(=O)Nc3cc(N4CCN(C)CC4)cc(C(F)(F)F)c3)ccc2C)ncn1
inhibition [1]: 43.4%
inhibition [2]: 13.4%
inhibition [3]: 11.6%
inhibition [4]: 9.7%

CCN1CCN(Cc2ccc(NC(=O)c3ccc(C)c(Oc4ccnc5[nH]ccc45)c3)cc2C(F)(F)F)CC1
inhibition [5]: -0.3%
inhibition [6]: 29.4%
residual activity [7]: 0%
inhibition [8]: inactive
inhibition [9]: 13.8%
inhibition [10]: inactive
inhibition [11]: 96%
inhibition [12]: 2.3%
inhibition [13]: 2.4%
inhibition [14]: 1.2%

CCN1CCN(Cc2ccc(NC(=O)c3ccc(C)c(/C=C/c4cnc5[nH]ccc5c4OC)c3)cc2C(F)(F)F)CC1
inhibition [15]: 1.3%
inhibition [16]: 84%
